Results as given in ChEMBL document CHEMBL5550111, “Design, synthesis and biological evaluation of aryloxy thiophosphoramidate triesters of anticancer nucleoside analogues” (Bioorg Med Chem, 2024).

Tests used:
MIA PaCa-2 [1] = assay: Cytotoxicity against human MIA PaCa-2 cells assessed as inhibition of cell viability incubated for 72 hrs by MTS assay; format: functional, cell-based; details: MIA PaCa-2, 72 h
Method in brief: (§1)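 Cells seeded at 0.5 to 100 × 10^3 per well the day before treatment, then exposed for 72 h to 9 serial concentrations (3.16-fold dilutions, top 198 μM), in duplicate. MTS added for a final 4 h at 37 °C and absorbance read. IC50 is the concentration giving 50% loss of viability. MI% is the maximum inhibition over the tested range.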

MIA PaCa-2 [2] = assay: Cytotoxicity against human MIA PaCa-2 cells assessed as maximum inhibition of cell viability upto 198 uM incubated for 72 hrs by MTS assay relative to control; format: functional; details: up to 198 µM
Method in brief: (§2)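 Cells seeded at 0.5 to 100 × 10^3 per well the day before drug addition, then exposed to compound for 72 h. MTS added afterwards, with a further 4 h at 37 °C, and absorbance read. Tested in duplicate at 9 serial 3.16-fold dilutions, top concentration 198 μM. MI% is the maximum inhibition of viability across the tested range.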

[3] = Cytotoxicity against human T24/83 cells assessed as inhibition of cell viability incubated for 72 hrs by MTS assay; format: functional, cell-based; details: T24/83, 72 h; method in brief: as §1
[4] = Cytotoxicity against human T24/83 cells assessed as maximum inhibition of cell viability upto 198 uM incubated for 72 hrs by MTS assay relative to control; format: functional; details: up to 198 µM; method in brief: as §2
5637 [5] = assay: Cytotoxicity against human 5637 cells assessed as inhibition of cell viability incubated for 72 hrs by MTS assay; format: functional, cell-based; details: Homo sapiens, 5637, 72 h; method in brief: as §1
5637 [6] = assay: Cytotoxicity against human 5637 cells assessed as maximum inhibition of cell viability upto 198 uM incubated for 72 hrs by MTS assay relative to control; format: functional; details: up to 198 µM; method in brief: as §2
PC-3 [7] = assay: Cytotoxicity against human PC-3 cells assessed as inhibition of cell viability incubated for 72 hrs by MTS assay; format: functional, cell-based; details: PC-3, 72 h; method in brief: as §1
PC-3 [8] = assay: Cytotoxicity against human PC-3 cells assessed as maximum inhibition of cell viability upto 198 uM incubated for 72 hrs by MTS assay relative to control; format: functional; details: up to 198 µM; method in brief: as §2
HT-29 [9] = assay: Cytotoxicity against human HT-29 cells assessed as inhibition of cell viability incubated for 72 hrs by MTS assay; format: functional, cell-based; details: HT-29, 72 h; method in brief: as §1
HT-29 [10] = assay: Cytotoxicity against human HT-29 cells assessed as maximum inhibition of cell viability upto 198 uM incubated for 72 hrs by MTS assay relative to control; format: functional; details: up to 198 µM; method in brief: as §2
COLO 205 [11] = assay: Cytotoxicity against human COLO 205 cells assessed as inhibition of cell viability incubated for 72 hrs by MTS assay; format: functional, cell-based; details: COLO 205, 72 h; method in brief: as §1
COLO 205 [12] = assay: Cytotoxicity against human COLO 205 cells assessed as maximum inhibition of cell viability upto 198 uM incubated for 72 hrs by MTS assay relative to control; format: functional; details: up to 198 µM; method in brief: as §2
MDA-MB-231 [13] = assay: Cytotoxicity against human MDA-MB-231 cells assessed as inhibition of cell viability incubated for 72 hrs by MTS assay; format: functional, cell-based; details: MDA-MB-231, 72 h; method in brief: as §1
MDA-MB-231 [14] = assay: Cytotoxicity against human MDA-MB-231 cells assessed as maximum inhibition of cell viability upto 198 uM incubated for 72 hrs by MTS assay relative to control; format: functional; details: up to 198 µM; method in brief: as §2
MCF7 [15] = assay: Cytotoxicity against human MCF7 cells assessed as inhibition of cell viability incubated for 72 hrs by MTS assay; format: functional, cell-based; details: MCF7, 72 h
MCF7 [16] = assay: Cytotoxicity against human MCF7 cells assessed as maximum inhibition of cell viability upto 198 uM incubated for 72 hrs by MTS assay relative to control; format: functional; details: up to 198 µM; method in brief: as §2
A498 [17] = assay: Cytotoxicity against human A498 cells assessed as inhibition of cell viability incubated for 72 hrs by MTS assay; format: functional, cell-based; details: A498, 72 h; method in brief: as §1
A498 [18] = assay: Cytotoxicity against human A498 cells assessed as maximum inhibition of cell viability upto 198 uM incubated for 72 hrs by MTS assay relative to control; format: functional; details: up to 198 µM; method in brief: as §2
[19] = Cytotoxicity against human ACHN-luc2 cells assessed as inhibition of cell viability incubated for 72 hrs by MTS assay; format: functional, cell-based; details: ACHN-luc2, 72 h; method in brief: as §1
[20] = Cytotoxicity against human ACHN-luc2 cells assessed as maximum inhibition of cell viability upto 198 uM incubated for 72 hrs by MTS assay relative to control; format: functional; details: up to 198 µM; method in brief: as §2
CAKI-2 [21] = assay: Cytotoxicity against human CAKI-2 cells assessed as inhibition of cell viability incubated for 72 hrs by MTS assay; format: functional, cell-based; details: CAKI-2, 72 h; method in brief: as §1
CAKI-2 [22] = assay: Cytotoxicity against human CAKI-2 cells assessed as maximum inhibition of cell viability upto 198 uM incubated for 72 hrs by MTS assay relative to control; format: functional; details: up to 198 µM; method in brief: as §2
HepG2 [23] = assay: Cytotoxicity against human HepG2 cells assessed as inhibition of cell viability incubated for 72 hrs by MTS assay; format: functional, cell-based; details: HepG2, 72 h; method in brief: as §1
HepG2 [24] = assay: Cytotoxicity against human HepG2 cells assessed as maximum inhibition of cell viability upto 198 uM incubated for 72 hrs by MTS assay relative to control; format: functional; details: up to 198 µM; method in brief: as §2
RL [25] = assay: Cytotoxicity against human RL cells assessed as inhibition of cell viability incubated for 72 hrs by MTS assay; format: functional, cell-based; method in brief: as §1
RL [26] = assay: Cytotoxicity against human RL cells assessed as maximum inhibition of cell viability upto 198 uM incubated for 72 hrs by MTS assay relative to control; format: functional; details: up to 198 µM; method in brief: as §2
K562 [27] = assay: Cytotoxicity against human K562 cells assessed as inhibition of cell viability incubated for 72 hrs by MTS assay; format: functional, cell-based; details: K562, 72 h; method in brief: as §1
K562 [28] = assay: Cytotoxicity against human K562 cells assessed as maximum inhibition of cell viability upto 198 uM incubated for 72 hrs by MTS assay relative to control; format: functional; details: up to 198 µM; method in brief: as §2
KG-1 [29] = assay: Cytotoxicity against human KG-1 cells assessed as inhibition of cell viability incubated for 72 hrs by MTS assay; format: functional, cell-based; details: KG-1, 72 h; method in brief: as §1
KG-1 [30] = assay: Cytotoxicity against human KG-1 cells assessed as maximum inhibition of cell viability upto 198 uM incubated for 72 hrs by MTS assay relative to control; format: functional; details: up to 198 µM; method in brief: as §2
HL-60 [31] = assay: Cytotoxicity against human HL-60 cells assessed as inhibition of cell viability incubated for 72 hrs by MTS assay; format: functional, cell-based; details: HL-60, 72 h; method in brief: as §1
HL-60 [32] = assay: Cytotoxicity against human HL-60 cells assessed as maximum inhibition of cell viability upto 198 uM incubated for 72 hrs by MTS assay relative to control; format: functional; details: up to 198 µM; method in brief: as §2
MOLT-4 [33] = assay: Cytotoxicity against human MOLT-4 cells assessed as inhibition of cell viability incubated for 72 hrs by MTS assay; format: functional, cell-based; details: MOLT-4, 72 h; method in brief: as §1
MOLT-4 [34] = assay: Cytotoxicity against human MOLT-4 cells assessed as maximum inhibition of cell viability upto 198 uM incubated for 72 hrs by MTS assay relative to control; format: functional; details: up to 198 µM; method in brief: as §2

## C[C@H](NP(=S)(OC[C@@H]1C[C@@H](O)[C@H](n2cnc3c(N)ncnc32)O1)Oc1ccccc1)C(=O)OCc1ccccc1 (some centres undefined)
MIA PaCa-2 [1]
  IC50: 12.6 µM
MIA PaCa-2 [2]
  Imax: 100%
[3]
  IC50: 42.6 µM
[4]
  Imax: 100%
5637 [5]
  IC50: 82.6 µM
5637 [6]
  Imax: 100%
PC-3 [7]
  IC50: 62.8 µM
PC-3 [8]
  Imax: 97%
HT-29 [9]
  IC50: 57.9 µM
HT-29 [10]
  Imax: 100%
COLO 205 [11]
  IC50: 41.8 µM
COLO 205 [12]
  Imax: 99%
MDA-MB-231 [13]
  IC50: 50.6 µM
MDA-MB-231 [14]
  Imax: 96%
MCF7 [15]
  IC50: 40.4 µM
MCF7 [16]
  Imax: 100%
A498 [17]
  IC50: 44.5 µM
A498 [18]
  Imax: 95%
[19]
  IC50: 33.9 µM
[20]
  Imax: 97%
CAKI-2 [21]
  IC50: 76 µM
CAKI-2 [22]
  Imax: 78%
HepG2 [23]
  IC50: 25.3 µM
HepG2 [24]
  Imax: 100%
RL [25]
  IC50: 95.6 µM
RL [26]
  Imax: 113%
K562 [27]
  IC50: 64.5 µM
K562 [28]
  Imax: 96%
KG-1 [29]
  IC50: 60 µM
KG-1 [30]
  Imax: 98%
HL-60 [31]
  IC50: 73.7 µM
HL-60 [32]
  Imax: 99%
MOLT-4 [33]
  IC50: 9.19 µM
MOLT-4 [34]
  Imax: 99%
